Reference: publication PMC2151622 (The Journal of General Physiology, 2007)
Residue numbers refer to the chain shown, from its start.

Experiments:
Assay type in all cases: cell-based, rabbit
D444S-EAAC1 [1] = target: T1, D444S-EAAC1 (Oryctolagus cuniculus, UniProt P31597, D444S); experiment: Substrate-induced steady-state transport currents in oocytes expressing D444S; settings: 2 mM for L-aspartate and succinate, other concentrations not given
T1 sequence (P31597 1-524 D444S): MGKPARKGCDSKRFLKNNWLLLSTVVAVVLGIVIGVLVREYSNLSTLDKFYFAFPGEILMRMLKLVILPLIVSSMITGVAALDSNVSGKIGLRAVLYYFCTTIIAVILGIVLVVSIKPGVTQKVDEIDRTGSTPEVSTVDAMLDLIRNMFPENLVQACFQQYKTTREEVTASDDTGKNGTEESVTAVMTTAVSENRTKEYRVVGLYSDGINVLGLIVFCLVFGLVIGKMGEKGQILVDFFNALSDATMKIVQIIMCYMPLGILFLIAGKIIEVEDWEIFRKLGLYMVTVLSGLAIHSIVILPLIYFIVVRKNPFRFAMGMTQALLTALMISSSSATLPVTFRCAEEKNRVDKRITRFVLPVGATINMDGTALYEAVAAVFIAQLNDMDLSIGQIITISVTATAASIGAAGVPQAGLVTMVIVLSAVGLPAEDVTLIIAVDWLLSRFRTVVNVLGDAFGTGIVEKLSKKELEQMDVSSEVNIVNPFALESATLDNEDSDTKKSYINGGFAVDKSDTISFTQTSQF

D444S-EAAC1 [2] = target: T1, D444S-EAAC1; experiment: Blockade of sodium-dependent transient currents; settings: D444S; for Decay time of transient currents blocked: 10 mM compound, at −100 mV; for IC50: read-out: IC50 for substrates/blockers of charge movements, Xenopus oocytes, mean ± SEM
In short: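 Oocytes expressing the mutant were clamped in sodium ND96 and given 250-ms pulses from −25 mV to −100…+40 mV, with and without compound; TBOA was added to a stopped bath. Isolated transients (without minus with compound) were integrated at −100 and +40 mV and summed. Charge was normalised to 10 mM of each compound and Hill-fitted; 4–6 oocytes. Decay came from an exponential fit; 3–10 oocytes.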

D444N mutant EAAC1 = target: T2, D444N mutant EAAC1 (Oryctolagus cuniculus, UniProt P31597, D444N); experiment: Blockade of transient currents; settings: D444N; for IC50: read-out: IC50 for substrates/blockers of charge movements, Xenopus oocytes, mean ± SEM
T2 sequence (P31597 1-524 D444N): T1 sequence (P31597 1-524 D444S) with S444N

D444C after MTSES = target: T3, D444C after MTSES (Oryctolagus cuniculus, UniProt P31597, D444C); experiment: Blockade of transient currents; settings: for Decay time of transient currents blocked: D444C after MTSES, 10 mM compound; for IC50: read-out: IC50 for substrates/blockers of charge movements, D444C after MTSES (2 mM), Xenopus oocytes, mean ± SEM
T3 sequence (P31597 1-524 D444C): T1 sequence (P31597 1-524 D444S) with S444C
In short: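 Oocytes were injected with cRNA for His-tagged EAAC1 D444C and held by two-electrode voltage clamp at −25 mV, stepped from −100 to +40 mV in 10-mV steps of 250 ms each, in ND96 pH 7.5. MTSES (2 mM final) was added under clamp with flow stopped, reacted 2 min, then washed out 5 min. Transients were taken as buffer minus buffer+compound (10 mM) and decay times fitted to a first-order exponential; 3–10 oocytes.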

D444C-EAAC1 = target: T4, D444C-EAAC1 (Oryctolagus cuniculus, UniProt P31597, D444C); experiment: Blockade of sodium-dependent transient currents; settings: D444C; for Decay time of transient currents blocked: 10 mM compound, at −100 mV; for IC50: read-out: IC50 for substrates/blockers of charge movements, Xenopus oocytes, mean ± SEM
T4 sequence (P31597 1-524 D444C): T1 sequence (P31597 1-524 D444S) with S444C
In short: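 Steps from −25 mV to −100…+40 mV. Transients taken as current without minus current with compound. Charge is the sum of integrals at −100 and +40 mV, normalised to 10 mM of the same compound. IC50 from a generalized Hill fit; decay from a first-order exponential; 3–10 oocytes.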

## O=C(O)CCC(=O)O [Succinate, succinate]
D444S-EAAC1 [1]
  Induction of steady-state transport currents: did not induce any steady-state currents
D444S-EAAC1 [2]
  Decay time of transient currents blocked: 9.9 ± 0.7 ms
  IC50: 1340 ± 110 µM
D444N mutant EAAC1; 10 mM succinate
  Inhibition of the transient currents: no inhibition was observed
D444N mutant EAAC1
  IC50: > 10000 µM
D444C after MTSES
  Decay time of transient currents blocked: 8.7 ± 1.5 ms
  IC50: 716 ± 25 µM
D444C-EAAC1
  Decay time of transient currents blocked: 15.7 ± 1.1 ms
  IC50: 840 ± 70 µM

## N[C@@H](CC(=O)O)C(=O)O [L-Aspartate, L-aspartate]
D444S-EAAC1 [1]
  Induction of steady-state transport currents: not observed
D444S-EAAC1 [2]
  Decay time of transient currents blocked: 12.2 ± 0.6 ms
  IC50: 130 ± 15 µM
D444N mutant EAAC1
  IC50: 295 ± 45 µM
D444C after MTSES
  Decay time of transient currents blocked: 10.2 ± 0.4 ms
  IC50: 112 ± 19 µM
D444C-EAAC1
  Decay time of transient currents blocked: 19.3 ± 1 ms
  IC50: 12 ± 2 µM
